Source: PubChem
This is a sample that favours compounds with a hit; in the whole collection about 0.99% have one here.
Rce1 inhib = inhibitors of yeast Ras-converting enzyme. Q03530. hit rate 0.27% among 290,000. yeast membranes, quenched prenylated peptide cleavage fluorescence. calls only;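 active = fall in fluorescence gain of 50% or more versus controls, with final raw signal at or below 3038400; inconclusive = same 50% fall but final raw signal above 3038400; inactive = fall in fluorescence gain under 50%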
Target sequence (Q03530 whole entry, looked up): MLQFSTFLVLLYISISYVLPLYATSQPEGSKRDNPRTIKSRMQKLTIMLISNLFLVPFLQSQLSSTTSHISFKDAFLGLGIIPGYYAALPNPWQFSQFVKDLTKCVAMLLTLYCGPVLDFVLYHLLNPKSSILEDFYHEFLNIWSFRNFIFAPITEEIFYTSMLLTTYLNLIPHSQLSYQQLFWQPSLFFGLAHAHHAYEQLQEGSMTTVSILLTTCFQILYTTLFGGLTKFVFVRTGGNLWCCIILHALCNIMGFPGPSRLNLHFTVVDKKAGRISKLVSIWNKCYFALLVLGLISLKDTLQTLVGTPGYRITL
Dyrk1A ADPGlo = inhibitors of rat Dyrk1A kinase; Q63470; ADP-Glo luminescence, NFATc1 peptide; inhibition, % at 12.5 µM; hit rate 0.43% among 310,000; AID 504441; in the data active = inhibition above about 50%
STK33 kinase inh = human STK33 kinase inhibition; inhibition, % at 10 µM; hit rate 0.073% among 320,000; purified STK33, MBP phosphorylation, ADP-Glo luminescence; AID 2661;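 active = inhibition at or above 25%, using the most active replicate where run in duplicate; inactive = inhibition below 25%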
GSK3A inh = human GSK-3 alpha kinase inhibition | hit rate 0.1% among 320,000 | ADP-Glo luminescence, 60 min | AID 2650 | inhibition, % at 10 µM;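 active = more than half of replicates show inhibition above 20%; inconclusive = some but at most half of replicates above 20% inhibition; inactive = no replicate shows inhibition above 20%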;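 note: GST-tagged GSK-3 alpha with peptide substrate and 25 µM ATP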
Target sequence (P49840 whole entry, looked up): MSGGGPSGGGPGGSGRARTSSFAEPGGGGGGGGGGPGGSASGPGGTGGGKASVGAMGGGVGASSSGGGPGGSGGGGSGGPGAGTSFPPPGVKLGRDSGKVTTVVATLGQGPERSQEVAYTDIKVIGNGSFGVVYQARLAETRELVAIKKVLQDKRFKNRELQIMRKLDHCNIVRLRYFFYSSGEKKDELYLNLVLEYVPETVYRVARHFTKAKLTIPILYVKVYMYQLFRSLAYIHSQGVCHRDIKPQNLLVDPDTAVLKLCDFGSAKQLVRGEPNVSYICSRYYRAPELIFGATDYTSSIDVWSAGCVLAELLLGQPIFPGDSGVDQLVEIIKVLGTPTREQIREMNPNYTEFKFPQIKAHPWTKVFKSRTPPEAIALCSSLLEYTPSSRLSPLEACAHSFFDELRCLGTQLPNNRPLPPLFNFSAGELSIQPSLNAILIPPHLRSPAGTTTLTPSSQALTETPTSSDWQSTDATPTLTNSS
AI-2 QS mod = Vibrio harveyi AI-2 quorum sensing modulation; hit rate 0.4% among 300,000; Vibrio harveyi JMH597 AI-2 luminescence/OD600 ratio, 9 h; active compounds read low; strain lacks LuxN and CqsS sensors; 0 = neutral-control median; activity change, % at 7.5 µM; in the data active = activity change below about -75%, passing the limit was not always enough; inconclusive = no clear call, values can overlap the other calls;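 note: luminescence divided by OD600 gain over 9 h not by final OD600 alone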
GSK3B inh = blocks human GSK3beta kinase activity; P49841; GST-GSK3beta kinase, ADP-Glo luminescence, 60 min; active compounds read low; activity score (negative = inhibition), % at 10 µM; hit rate 0.038% among 300,000; AID 2097;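 active = more than half of replicate wells score below -50%, meaning over 50% inhibition versus plate controls; inconclusive = some replicates but at most half score below -50%; inactive = no replicate scores below -50%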
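Test system: GST-fused GSK3beta enzyme, cell-free | Quantity: 1.6 ng GST-GSK3beta enzyme per well | Reagent: 25 µM ATP with peptide substrate | Schedule: 60 min enzyme reaction, room temperature | Signal: Luminescent ADP-Glo measurement of ADP formed | Read-out basis: Score relative to plate controls | Control set: DMSO and 20 µM GW8510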
JMH597 growth = retest: inhibitors of Vibrio harveyi JMH597 growth; shares compounds with AI-2 QS mod; OD600 absorbance, 9 h; lacks LuxN and CqsS sensors; growth inhibition, % at 7.5 µM; hit rate 1% among 750; AID 2726;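 active = every replicate shows growth inhibition above 50%; inconclusive = at least half, but not all, replicates pass that cutoff; inactive = fewer than half of replicates pass it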
BB721 const-QS lum = retest counter-screen: BB721 constitutive quorum sensing luminescence decrease; shares compounds with AI-2 QS mod; Vibrio harveyi BB721 luminescence, 9 h; inhibition, % at 7.5 µM; hit rate 95% among 750;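 active = inhibition above about 80% in every replicate, not just on average, limit read from the data; inconclusive = at least half of replicates past the limit, but not all; inactive = fewer than half of replicates past the limit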
BB721 growth = retest: inhibitors of Vibrio harveyi BB721 growth. shares compounds with AI-2 QS mod. OD600 absorbance, 9 h. growth inhibition, % at 7.5 µM. hit rate 3% among 750;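 active = every replicate shows growth inhibition above 50%; inconclusive = at least half but not all replicates above 50% inhibition; inactive = under half of replicates above 50% inhibition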
AI-2 QS JMH597 = Vibrio harveyi AI-2 signaling luminescence modulation – JMH597 strain, confirmation; hit rate 97% among 750; Vibrio harveyi JMH597 AI-2 quorum sensing luminescence, 9 h; luxN and CqsS knockout, AI-2 only; inhibition, % at 7.5 µM; shares compounds with AI-2 QS mod;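 active = every replicate shows more than 75% inhibition of signal versus neutral control wells; inconclusive = half to three quarters of replicates exceed 75% inhibition; inactive = fewer than half of replicates exceed 75% inhibition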
Large screens that a line does not name were inactive (follow-up assays come after a bar, where shown).

Cc1ccc(NC(=O)Cn2nnc3ccccc3c2=O)cc1	AI-2 QS mod -84 (no result: Dyrk1A ADPGlo) | JMH597 growth inactive | BB721 const-QS lum 97 | BB721 growth inactive | AI-2 QS JMH597 98
N#Cc1cn(Cc2ccccc2)c(=O)[nH]c1=O	none
N#Cc1cccc(NC(=O)CN2C(=O)NC(Cc3ccccc3)C2=O)c1 (stereo not drawn)	AI-2 QS mod -84 | JMH597 growth inactive | BB721 const-QS lum 89 | BB721 growth inactive | AI-2 QS JMH597 93
COc1cc(NS(=O)(=O)c2cc(NC(C)=O)ccc2OC)c(OC)cc1NC(=O)c1ccccc1	none (no result: Rce1 inhib, STK33 kinase inh, GSK3A inh, AI-2 QS mod, GSK3B inh)
CCOC(=O)Oc1ccc2c(=O)c(Oc3cccc(C)c3)coc2c1	AI-2 QS mod -85 | JMH597 growth 75 | BB721 const-QS lum 97 | BB721 growth inconclusive | AI-2 QS JMH597 97
O=C1NC(Cc2c[nH]c3ccccc23)C(=O)N1Cc1ccccc1 (stereo not drawn)	none
Cc1ccc(NC(=O)CNC(=O)c2ccc(Br)o2)nc1	AI-2 QS mod inconclusive (no result: Dyrk1A ADPGlo)
Cc1nnc(NC(=O)Cn2nc(C)c3ccccc3c2=O)s1	AI-2 QS mod -90 | JMH597 growth inactive | BB721 const-QS lum 98 | BB721 growth inactive | AI-2 QS JMH597 99
CCc1ccc(C2CC(c3ccc(Cl)cc3)=NNC2=O)cc1 (stereo not drawn)	AI-2 QS mod -82 | JMH597 growth inactive | BB721 const-QS lum 88 | BB721 growth inactive | AI-2 QS JMH597 87
O=C1NN=C(c2ccc(Br)cc2)CC1c1ccc(Cl)cc1 (stereo not drawn)	AI-2 QS mod -84 | JMH597 growth inactive | BB721 const-QS lum 98 | BB721 growth inactive | AI-2 QS JMH597 97
O=C(Cn1nnc2ccccc2c1=O)Nc1ccc(S(=O)(=O)N2CCOCC2)cc1	AI-2 QS mod -97 | JMH597 growth inactive | BB721 const-QS lum 99 | BB721 growth inactive | AI-2 QS JMH597 100
CCN(C[C@H]1N[C@@](Cc2ccccc2)(C(=O)OC)[C@H]2C(=O)N(C)C(=O)[C@@H]12)S(=O)(=O)c1ccc(-c2ccccc2)cc1	none (no result: Rce1 inhib, STK33 kinase inh, GSK3A inh, AI-2 QS mod, GSK3B inh)
COc1ccc2nc(NNC(=O)C3COc4ccccc4O3)sc2c1 (stereo not drawn)	AI-2 QS mod -85 | JMH597 growth inactive | BB721 const-QS lum 92 | BB721 growth inactive | AI-2 QS JMH597 95
CCN1C(=O)c2cccc3c(S(=O)(=O)N(C(C)=O)c4ccc(OC(C)=O)cc4)ccc1c23	none (no result: Rce1 inhib, AI-2 QS mod, GSK3B inh)
O=C(Nc1ccc(Oc2cccc3ccccc23)cc1)c1ccco1	AI-2 QS mod -88 | JMH597 growth inactive | BB721 const-QS lum 95 | BB721 growth inactive | AI-2 QS JMH597 93
CN(C)S(=O)(=O)c1ccc(NC(=S)NC(=O)Cc2ccccc2)cc1	AI-2 QS mod -86 | JMH597 growth inactive | BB721 const-QS lum inactive | BB721 growth inactive | AI-2 QS JMH597 inactive
Cc1ccc(S(=O)(=O)/C=C/c2ccccc2)cc1	AI-2 QS mod -85 | JMH597 growth inactive | BB721 const-QS lum 93 | BB721 growth inactive | AI-2 QS JMH597 100
Cc1n[nH]c(=S)n(/N=C/c2cccs2)c1=O	none
O=C(OC1CCCCC1)c1ccc(NC(=O)c2ccco2)cc1	AI-2 QS mod -79 | JMH597 growth inactive | BB721 const-QS lum 85 | BB721 growth inconclusive | AI-2 QS JMH597 90
Cc1ccc(/C=C/C(=O)c2ccc(O)cc2)cc1	AI-2 QS mod -94 | JMH597 growth inactive | BB721 const-QS lum 97 | BB721 growth inactive | AI-2 QS JMH597 98
O=C(c1ccccc1)c1coc2c1C(=O)c1ccccc1C2=O	none
Cc1ccccc1-c1ccc(=O)n(CC(=O)Nc2ccc(S(=O)(=O)N(C)C)cc2)n1	AI-2 QS mod -87 | JMH597 growth inactive | BB721 const-QS lum 93 | BB721 growth inactive | AI-2 QS JMH597 96
O=C(Cc1ccccc1F)Nc1ccc(SC(F)F)cc1	AI-2 QS mod -83 | JMH597 growth inactive | BB721 const-QS lum 94 | BB721 growth inactive | AI-2 QS JMH597 94
CN(C)S(=O)(=O)c1ccc(C(=O)Nc2ccc3nc(N4CCOCC4)sc3c2)cc1	none (no result: Rce1 inhib, AI-2 QS mod, GSK3B inh)
COc1ccc(NC(=O)Cn2nc(C)c3ccccc3c2=O)cc1	AI-2 QS mod -92 | JMH597 growth inactive | BB721 const-QS lum 97 | BB721 growth inactive | AI-2 QS JMH597 98
N#Cc1ccc(NC(=O)CN2C(=O)NC(Cc3ccccc3)C2=O)cc1 (stereo not drawn)	none
C=CCNC(=O)c1cc2c(=O)n3cccc(C)c3nc2s1	none
O=c1[nH]c(=O)n(Cc2ccc(Oc3ccccc3)cc2)cc1Br	AI-2 QS mod -86 | JMH597 growth inactive | BB721 const-QS lum 93 | BB721 growth inactive | AI-2 QS JMH597 95
CCn1c2ccccc2c2cc(/C=N/NC(=O)c3ccncc3)ccc21	none
Cc1ccc(NC(=O)Cn2nnc3ccccc3c2=O)cc1C	AI-2 QS mod -93 (no result: Dyrk1A ADPGlo) | JMH597 growth inactive | BB721 const-QS lum 99 | BB721 growth inactive | AI-2 QS JMH597 99
O=C(NNc1nc2cc3c(cc2s1)OCCO3)c1ccccc1	AI-2 QS mod -93 (no result: Dyrk1A ADPGlo) | JMH597 growth inactive | BB721 const-QS lum 98 | BB721 growth inactive | AI-2 QS JMH597 98
COc1ccc(CN2CCN(C3CCC3)CC2CCO)c(F)c1 (stereo not drawn)	none
OCC[C@H]1C[C@@H](O)[C@H](O)[C@]2(OCCc3ccccc32)O1	none (no result: Rce1 inhib, AI-2 QS mod, GSK3B inh)
Clc1cccc(CN2CCc3c([nH]c4ccccc34)C2)c1	none (no result: Rce1 inhib, AI-2 QS mod, GSK3B inh)
Cc1nn(CC(=O)Nc2ccc(C(=O)N(C)C)cc2)c(=O)c2ccccc12	AI-2 QS mod -90 | JMH597 growth inactive | BB721 const-QS lum 97 | BB721 growth inactive | AI-2 QS JMH597 98
COc1cc(NC(=O)c2cc(-c3ccccc3Cl)on2)cc(OC)c1OC	none
Cc1ccc(NC(=O)CCCC2CCCCC2)c(O)c1	AI-2 QS mod -91 | JMH597 growth inactive | BB721 const-QS lum 97 | BB721 growth inactive | AI-2 QS JMH597 98
Cc1cccc(NC(=O)CN2C(=O)NC(Cc3ccccc3)C2=O)c1 (stereo not drawn)	AI-2 QS mod inconclusive | JMH597 growth inactive | BB721 const-QS lum 85 | BB721 growth inactive | AI-2 QS JMH597 89
Cc1ccc(NC(=O)Cn2nc(C)c3ccccc3c2=O)cc1F	AI-2 QS mod -93 | JMH597 growth inactive | BB721 const-QS lum 99 | BB721 growth inactive | AI-2 QS JMH597 99
